Screening results from PubChem BioAssay.
CCR6 antagonist – CCR6 receptor antagonists, primary screen, cell-based, CHO-K1, luminescence, beta-arrestin, uHTS; C-C chemokine receptor type 6 (Homo sapiens), P51684; CHO-K1 CCR6 PathHunter beta-arrestin, CCL20-stimulated; inhibition, % at 20 µM; 340,000 compounds, 0.49% hits;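 active = compounds whose inhibition of the agonist-driven luminescence signal at 20 µM reaches about 50%, limit read from the data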;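 note: cells stimulated with CCL20 at 14 nM final; plate controls were DMSO with CCL20 for no effect and DMSO without agonist for full effect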
CXCR6 block – CXCR6 receptor inhibitors, primary screen, cell-based, beta-arrestin, luminescence, CHO-K1 PathHunter, 1536-well; C-X-C chemokine receptor type 6 (Homo sapiens), O00574; inhibition, % at 20 µM; 360,000 compounds, 0.36% hits; AID 602244, 2012; in the data active = inhibition above about 34%, passing the limit was not always enough;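 note: antagonist mode with CXCL16 agonist at 10 nM final; 0% = 10 nM CXCL16 with DMSO and 100% = unstimulated wells without agonist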
Target sequence (O00574 whole entry, looked up): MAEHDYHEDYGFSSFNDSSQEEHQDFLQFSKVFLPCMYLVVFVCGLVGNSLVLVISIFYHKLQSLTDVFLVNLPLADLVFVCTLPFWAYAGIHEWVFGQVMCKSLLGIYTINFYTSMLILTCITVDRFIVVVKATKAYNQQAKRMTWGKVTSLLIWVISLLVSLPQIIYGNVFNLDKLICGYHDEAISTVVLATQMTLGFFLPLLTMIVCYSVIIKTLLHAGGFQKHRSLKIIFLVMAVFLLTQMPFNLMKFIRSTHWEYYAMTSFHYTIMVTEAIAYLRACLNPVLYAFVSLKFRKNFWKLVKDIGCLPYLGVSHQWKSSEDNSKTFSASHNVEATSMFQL
EBI2 block – EBI2 receptor antagonists, beta-arrestin recruitment, primary screen, cell-based, luminescence, 7a,25-OHC stimulation, uHTS | inhibition, % at 5 µM | AID 651636, 2012 | 360,000 compounds, 0.81% hits | G-protein coupled receptor 183 (Homo sapiens), P32249 | 7a,25-OHC stimulated; in the data active = inhibition above about 38%;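 note: enzyme fragment complementation signal reports receptor beta-arrestin coupling in cells; 0% = agonist plus DMSO wells and 100% = wells without agonist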
APJ antag – antagonists of human apelin receptor APJ, primary screen, CHO-K1 cells, beta-arrestin complementation, luminescence; 330,000 compounds, 0.32% hits; P35414; inhibition, % at 20 µM; AID 2521, 2010;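 active = inhibition above about 40% at 20 µM, limit read from the data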;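 note: cells challenged with 10 nM apelin-13 agonist together with compound; plate controls were apelin-13 plus DMSO wells for no effect and DMSO wells lacking apelin-13 for full effect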
Target sequence (P35414 whole entry, looked up): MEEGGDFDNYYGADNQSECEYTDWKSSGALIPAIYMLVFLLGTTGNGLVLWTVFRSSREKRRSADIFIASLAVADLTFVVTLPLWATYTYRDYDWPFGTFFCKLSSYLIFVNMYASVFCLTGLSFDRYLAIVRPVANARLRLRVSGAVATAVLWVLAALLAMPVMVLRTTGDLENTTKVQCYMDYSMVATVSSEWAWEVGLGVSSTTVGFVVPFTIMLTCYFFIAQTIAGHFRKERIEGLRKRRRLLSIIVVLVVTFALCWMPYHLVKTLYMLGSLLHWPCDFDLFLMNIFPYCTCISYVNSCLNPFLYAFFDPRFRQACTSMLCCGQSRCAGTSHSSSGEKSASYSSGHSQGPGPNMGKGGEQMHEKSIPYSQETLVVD
APJ agonist – agonists of human apelin receptor APJ, primary screen, CHO-K1 cells, PathHunter beta-arrestin, luminescence; P35414; 0% DMSO wells, 100% apelin; activation, % at 20 µM; 330,000 compounds, 0.11% hits; AID 2520, 2010;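 active = activation more than six SD over the plate average, tested at 20 µM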;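 note: 0% = DMSO alone and 100% = apelin-13 at 10 nM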
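Incubation: overnight seeding, 90 min compound at 25 °C, 1 h detection; test system: PathHunter CHO-K1 APJ (AGTRL-1) beta-arrestin reporter cells; amount: 1000 cells/well; doses: one dose, 20 µM compound, 1% DMSO; measured by: beta-gal luminescence; measure: agonist-driven arrestin binding to APJ; benchmarks: negative DMSO alone, positive Apelin-13 at 10 nM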
EBI2 antag conf – EBI2 antagonist hit retest, beta-arrestin, confirmation, cell-based, single concentration, luminescence, 7a,25-OHC stimulation; shares compounds with EBI2 block; 7a,25-OHC antagonism; inhibition, % at 5 µM; 2,400 compounds, 29% hits;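 active = inhibition of at least 50%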
EBI2 ag – EBI2 agonist activity of antagonist hits, confirmation, counter-screen for EBI2 antagonist project, cell-based, single concentration, agonist mode, luminescence; EBI2-expressing cells, 60 min; 0% vehicle, 100% 7α,25-dihydroxycholesterol control; AID 652000, 2013; 2,400 tested, under 10 active; shares compounds with EBI2 block; activation, % at 5 µM;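 active = activation of at least 50%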
bGal counter – E. coli beta-galactosidase enzyme inhibition, confirmation, counter-screen for EBI2 antagonist project, biochemical, luminescence, single concentration; inhibition, % at 5 µM; shares compounds with EBI2 block; purified beta-galactosidase, luminescent Galacton Star, 15 min; 2,400 compounds, 1% hits;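 active = replicate-average signal at least 3 plate SD below neutral wells, shown as high inhibition, flagging enzyme-inhibiting false positives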;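 note: 0% = DMSO wells with enzyme and 100% = wells lacking enzyme; higher means stronger loss of beta-gal luminescence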
* marks the source's active call; other numbers are inactive results; / = no result shown. Only some compounds are listed: those with a hit (about 1.5% of all), similar ones and a draw of the others.

SMILES	CCR6 antagonist	CXCR6 block	EBI2 block	APJ antag	APJ agonist	EBI2 antag conf	EBI2 ag	bGal counter
CCN(CC)c1c([N+](=O)[O-])c(=O)n(C)c2ccccc12	15.8	-6.0	-0.4	7.7	-0.7	/	/	/
COc1cc2ccccc2cc1C(=O)N1CCN(C(C)=O)CC1	5.0	4.6	66.3*	8.9	-4.4	51.6*	0.0	-12.9
O=C(CSc1ccc(F)cc1)N1CCC(c2nc3ccccc3s2)CC1	11.3	-0.8	46.0*	2.2	1.8	15.3	-1.0	-16.1
Cc1ccc2c(c1)-c1c(cnn1CC(=O)N(Cc1ccco1)C1CCCCC1)CO2	18.2	1.3	46.8*	11.6	0.9	29.2	0.7	2.0
COCCNC(=S)N/N=C(\C)c1ccc(Cl)c(Cl)c1	15.4	1.0	2.3	10.8	-3.8	/	/	/
O=C1C=C(c2cc(Cl)cc(Cl)c2)C[C@@H](c2ccc(F)cc2)C1	18.2	0.2	47.5*	12.7	-2.9	22.3	0.4	5.7
CCOC(=O)C1CCCN(C2=NC(=O)/C(=C/c3ccc(OC)cc3)S2)C1 (stereo not drawn)	7.7	3.6	61.1*	-2.1	-3.0	37.9	0.7	-2.2
S=C(NNc1ccnc2cc(Cl)ccc12)Nc1ccc(Cl)cc1Cl	54.4*	17.6	5.6	8.1	4.6	/	/	/
CN1CC(=O)N2C(c3cccc([N+](=O)[O-])c3)c3[nH]c4ccccc4c3C[C@H]2C1=O (stereo partly drawn)	17.0	16.0	1.0	14.8	-2.0	/	/	/
CC(=O)C1=CCC(c2ccc(C)o2)N(S(=O)(=O)c2ccc(C)cc2)C1 (stereo not drawn)	/	-0.2	-1.1	/	/	/	/	/
O=C(c1csc2ccccc12)N1CCN(c2ccc(Cl)c(Cl)c2)CC1	12.6	-4.0	38.3	16.0	1.8	/	/	/
C/C(=N\NC(=O)C(c1ccccc1)c1ccccc1)c1ccc(O)cc1	25.3	2.7	-9.5	-19.8	-1.6	/	/	/
Cc1ccc(NC(=O)CN2CCCC2c2cccn2C)c(Br)c1 (stereo not drawn)	15.2	7.5	-3.4	9.0	-3.1	/	/	/
C=CCNc1nnnc2c1sc1nc(N3CCOCC3)c3c(c12)CCCC3	7.7	-5.4	51.5*	4.5	-4.0	19.1	0.3	1.8
Cc1[nH]nc(SCC(=O)NC2CCCCC2)c1[N+](=O)[O-]	15.3	-2.1	-9.2	3.0	-7.9	/	/	/
Nc1cc(=O)[nH]c(SCC(=O)Nc2cc(Cl)cc(Cl)c2)n1	-1.4	7.0	11.3	-5.3	-2.7	/	/	/
CCCc1nc2ccc(NC(=O)c3cccs3)cc2c(=O)n1Cc1ccc(Cl)cc1	-9.5	2.1	42.8*	6.3	-1.5	20.0	2.6	6.0
CC(=O)c1cccc(NC(=S)N2c3ccccc3CC2C)c1 (stereo not drawn)	-6.6	3.9	-1.8	14.3	-3.4	/	/	/
CCOc1ccc(N=CNc2ccc(OCC)cc2)cc1	23.2	-14.1	56.0*	3.2	0.1	48.1	0.2	4.5
COc1ccc(Cn2c(=O)c3[nH]cnc3n(-c3ccccc3C)c2=O)cc1	4.8	-0.1	-11.9	2.8	-3.3	/	/	/
O=C(/C=C/c1ccccc1)NCCSCc1ccc(Cl)cc1	11.1	-7.0	51.9*	5.2	-10.4	14.9	-1.7	-9.3
CCCCC[C@@H](/C=C/C1C(=O)C=C[C@H]1C/C=C\CCCC(=O)O)OC(C)=O (stereo partly drawn)	-9.9	1.1	-4.1	/	/	/	/	/
COc1ccc([C@H]2CC(=O)C=C(c3ccc4ccn(C)c4c3)C2)cc1	22.3	3.2	72.8*	11.1	-1.6	43.5	0.8	4.4
CCOC(=O)c1ccc(S(=O)(=O)N2CCN(C(=O)c3cc4ccccc4o3)CC2)cc1	14.4	-1.7	91.4*	7.1	1.7	58.6*	0.2	1.6
Cc1nn(-c2ccc(C(=O)N3CCN(S(=O)(=O)c4ccccc4C(F)(F)F)CC3)cc2)c(C)c1Cl	11.2	-4.1	46.7*	-42.0	-0.4	35.6	-0.5	4.6
SMILES	CCR6 antagonist	CXCR6 block	EBI2 block	APJ antag	APJ agonist	EBI2 antag conf	EBI2 ag	bGal counter
O=C(COc1ccccc1)NC(=S)Nc1cccc2cc(O)ccc12	17.8	-4.2	-23.0	-8.6	4.2	/	/	/
CC1=NN(c2nc(N)nc(/C(C#N)=C/c3ccc([N+](=O)[O-])o3)n2)C(C)(C)C1	53.0*	26.6	29.3	/	/	/	/	/
O=C(CSc1nnc(SCc2ccc(Cl)cc2)s1)N/N=C/c1ccc(Cl)cc1Cl	-6.5	-9.8	52.4*	-11.8	-3.0	10.1	0.8	3.0
COc1ccc(/C=N/NC(=O)CNC(=O)/C=C/c2ccccc2OC)cc1	-4.6	-0.7	76.8*	0.1	-3.0	56.8*	0.0	-16.6
COc1cccc(/C=N/NC(=O)c2ccc(N3CCCC3=O)cc2)c1	10.7	3.7	4.4	-0.7	-2.6	/	/	/
O=C(CN1CCC(n2nnc3cc(C(F)(F)F)ccc32)CC1)NCc1cccs1	8.5	0.1	58.0*	-0.6	0.8	37.0	1.5	8.1
COCCCn1c(SCc2ccccc2)nc2cc(OC)c(OC)cc2c1=N	38.3	-7.8	53.9*	11.7	-2.4	48.0	-0.8	-1.7
Cc1ccc(NS(=O)(=O)c2cc(C(=O)NCCSc3ccc(C)cc3)ccc2C)cc1	18.1	8.5	44.3*	-8.5	1.2	11.4	-1.7	-8.4
CC1(S(=O)(=O)O)CC(=O)c2ccccc2C1=O (stereo not drawn)	12.5	3.1	-3.1	25.4	13.1	/	/	/
O=C(C1=C(O)C(=O)N(CCN2CCOCC2)C1c1cccc(O)c1)c1cc2ccccc2o1 (stereo not drawn)	7.1	-1.7	4.6	24.1	-2.1	/	/	/
C=CCn1c(SCC(=O)NNC(=O)Nc2cccc(Cl)c2)nnc1-c1ccccc1	15.2	7.1	60.5*	4.4	-2.4	11.5	-0.9	-10.2
O=C(/C=C/c1ccc(S(=O)(=O)N2CCOCC2)cc1)N1CCN(c2ccc(F)cc2)CC1	1.6	-15.4	-8.0	-2.9	-2.2	/	/	/
C=CCOc1ccc(/C=C2\SC(N3CCCCC3)=NC2=O)cc1	14.3	-3.4	57.0*	2.4	-4.6	43.4	1.3	9.4
O=C(COc1ccc(Cl)cc1Cl)N1CCCN(C(=O)COc2ccc(Cl)cc2Cl)CC1	-0.6	-1.8	36.7	4.8	-19.3	/	/	/
